Source: ChEMBL document CHEMBL4177757, “Tight-Binding Inhibition of Human Monoamine Oxidase B by Chromone Analogs: A Kinetic, Crystallographic, and Biological Analysis” (J Med Chem, 2018)

Experiments:
[1] = target: T1, Amine oxidase [flavin-containing] B (Homo sapiens, UniProt P27338); assay: Tight-binding competitive inhibition of recombinant human MAO-B expressed in Pichia pastoris using benzylamine as substrate by fluorimetric horseradish peroxidase-Amplex Red-coupled assay
T1 sequence (P27338 whole entry): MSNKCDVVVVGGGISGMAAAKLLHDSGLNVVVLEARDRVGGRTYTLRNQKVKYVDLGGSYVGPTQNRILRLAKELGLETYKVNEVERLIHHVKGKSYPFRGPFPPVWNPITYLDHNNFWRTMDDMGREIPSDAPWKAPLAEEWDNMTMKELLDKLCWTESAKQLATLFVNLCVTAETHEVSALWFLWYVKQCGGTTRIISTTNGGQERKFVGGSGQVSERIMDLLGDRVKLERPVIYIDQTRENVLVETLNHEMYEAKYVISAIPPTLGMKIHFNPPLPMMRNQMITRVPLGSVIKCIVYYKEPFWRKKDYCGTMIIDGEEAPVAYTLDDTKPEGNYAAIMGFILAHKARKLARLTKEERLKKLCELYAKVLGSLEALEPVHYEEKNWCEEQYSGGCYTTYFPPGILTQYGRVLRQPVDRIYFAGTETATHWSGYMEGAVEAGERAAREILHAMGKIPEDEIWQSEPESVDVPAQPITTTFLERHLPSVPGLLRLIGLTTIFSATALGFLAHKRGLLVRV

[2] = target: T2, Amine oxidase [flavin-containing] A (Homo sapiens, UniProt P21397); assay: Inhibition of recombinant human MAO-A expressed in Pichia pastoris up to 100 uM using kynuramine as substrate by fluorimetric horseradish peroxidase-Amplex Red-coupled assay
T2 sequence (P21397 whole entry): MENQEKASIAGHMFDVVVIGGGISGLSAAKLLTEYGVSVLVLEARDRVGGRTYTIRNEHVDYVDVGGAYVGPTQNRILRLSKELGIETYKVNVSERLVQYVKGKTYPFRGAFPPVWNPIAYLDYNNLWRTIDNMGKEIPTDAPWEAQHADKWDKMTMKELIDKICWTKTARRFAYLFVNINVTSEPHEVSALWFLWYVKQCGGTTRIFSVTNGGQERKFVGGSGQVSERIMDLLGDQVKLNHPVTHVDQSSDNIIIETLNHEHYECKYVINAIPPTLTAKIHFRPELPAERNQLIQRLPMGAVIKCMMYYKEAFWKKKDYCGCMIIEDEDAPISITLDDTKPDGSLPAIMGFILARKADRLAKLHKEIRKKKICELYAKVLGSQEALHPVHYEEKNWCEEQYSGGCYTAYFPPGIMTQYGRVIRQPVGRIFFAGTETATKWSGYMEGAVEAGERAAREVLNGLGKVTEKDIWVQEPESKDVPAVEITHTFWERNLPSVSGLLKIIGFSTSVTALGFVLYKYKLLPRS

[3] = target: T1, Amine oxidase [flavin-containing] B; assay: Non-competitive inhibition of recombinant human MAO-B expressed in Pichia pastoris using benzylamine as substrate by fluorimetric horseradish peroxidase-Amplex Red-coupled assay
Procedure, shortened: (§1)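 Purified Pichia-expressed human MAO-B, benzylamine substrate, H2O2 detected by HRP-Amplex Red coupling. Initial rates were measured at varying substrate and inhibitor levels. Inhibition mode came from global fits to competitive, mixed, non-competitive and uncompetitive Michaelis-Menten forms, chosen by r², plus double-reciprocal plots ([…] vs 1/[S]).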

[4] = target: T1, Amine oxidase [flavin-containing] B; assay: Mixed-type inhibition of recombinant human MAO-B expressed in Pichia pastoris using benzylamine as substrate by fluorimetric horseradish peroxidase-Amplex Red-coupled assay; procedure, shortened: as §1

Ki [1] [nM] | inhibition (INH) [2] | inhibition (INH) [3] | inhibition (INH) [4] | SMILES
2930 | Not Active | – | – | O=c1c(CNc2cccc(Cl)c2)coc2ccccc12
31 | Not Active | Active | Active | O=C(Nc1cccc(F)c1)c1coc2ccccc2c1=O
